Test results as given in ChEMBL document CHEMBL3621177, “Modulation of the Interaction between a Peptide Ligand and a G Protein-Coupled Receptor by Halogen Atoms” (ACS Med Chem Lett, 2015).

Experiments:
[1] = Displacement of [3H]diprenorphine from zebrafish mu opioid receptor expressed in HEK293 cell membranes by radioligand displacement assay; set-up: species or system Danio rerio
Outline: (§1)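 Competition binding on membranes from stably transfected HEK293 cells expressing the zebrafish μ, δ1a or δ1b receptor. Cells were grown to 80% confluence, harvested and pelleted before membrane preparation. [3H]-diprenorphine served as radioligand. Nonspecific binding was defined with 10 μM naloxone. Data were fitted to a one-site displacement model.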

[2] = Displacement of [3H]diprenorphine from zebrafish delta1a opioid receptor expressed in HEK293 cell membranes by radioligand displacement assay; set-up: species or system Danio rerio; outline: as §1
[3] = Displacement of [3H]diprenorphine from zebrafish delta1b opioid receptor expressed in HEK293 cell membranes by radioligand displacement assay; set-up: species or system Danio rerio; outline: as §1
[4] = organism: Danio rerio; assay: Selectivity index, ratio of Ki for zebrafish delta1a opioid receptor to Ki for zebrafish mu opioid receptor

SMILES	Ki [1] [nM]	Ki [2] [nM]	Ki [3] [nM]	Ratio Ki [4]
CC(C)C[C@H](NC(=O)[C@H](Cc1ccc(F)cc1)NC(=O)CNC(=O)CNC(=O)[C@@H](N)Cc1ccc(O)cc1)C(=O)O	210	11.7	10.6	–
CC(C)C[C@H](NC(=O)[C@H](Cc1ccc(Cl)cc1)NC(=O)CNC(=O)CNC(=O)[C@@H](N)Cc1ccc(O)cc1)C(=O)O	312	44.5	40.6	–
CC(C)C[C@H](NC(=O)[C@H](Cc1ccc(I)cc1)NC(=O)CNC(=O)CNC(=O)[C@@H](N)Cc1ccc(O)cc1)C(=O)O	540	44.6	52.9	–
NC(=O)[C@H](Cc1ccc(F)cc1)NC(=O)[C@H](Cc1c[nH]c2ccccc12)NC(=O)[C@@H]1CCCN1C(=O)[C@@H](N)Cc1ccc(O)cc1	51.6	5330	4800	–
CC(C)C[C@H](NC(=O)[C@H](Cc1ccc(Br)cc1)NC(=O)CNC(=O)CNC(=O)[C@@H](N)Cc1ccc(O)cc1)C(=O)O	287	34.1	27.6	–
NC(=O)[C@H](Cc1ccccc1)NC(=O)[C@H](Cc1c[nH]c2ccccc12)NC(=O)[C@@H]1CCCN1C(=O)[C@@H](N)Cc1ccc(O)cc1 [ENDOMORPHIN-1]	32.8	8470	6200	258
NC(=O)[C@H](Cc1ccc(Cl)cc1)NC(=O)[C@H](Cc1c[nH]c2ccccc12)NC(=O)[C@@H]1CCCN1C(=O)[C@@H](N)Cc1ccc(O)cc1	71.9	1700	2330	–
NC(=O)[C@H](Cc1ccc(I)cc1)NC(=O)[C@H](Cc1c[nH]c2ccccc12)NC(=O)[C@@H]1CCCN1C(=O)[C@@H](N)Cc1ccc(O)cc1	294	1590	1960	–
CC(C)C[C@H](NC(=O)[C@H](Cc1ccccc1F)NC(=O)CNC(=O)CNC(=O)[C@@H](N)Cc1ccc(O)cc1)C(=O)O	2230	115	91.1	–
NC(=O)[C@H](Cc1ccc(Br)cc1)NC(=O)[C@H](Cc1c[nH]c2ccccc12)NC(=O)[C@@H]1CCCN1C(=O)[C@@H](N)Cc1ccc(O)cc1	135	1900	2680	–
CC(C)C[C@H](NC(=O)[C@H](Cc1ccccc1I)NC(=O)CNC(=O)CNC(=O)[C@@H](N)Cc1ccc(O)cc1)C(=O)O	401	15.5	28.5	–
CC(C)C[C@H](NC(=O)[C@H](Cc1ccccc1Cl)NC(=O)CNC(=O)CNC(=O)[C@@H](N)Cc1ccc(O)cc1)C(=O)O	1210	42.8	57.2	–
CC(C)C[C@H](NC(=O)[C@H](Cc1ccccc1Br)NC(=O)CNC(=O)CNC(=O)[C@@H](N)Cc1ccc(O)cc1)C(=O)O	1430	24.2	32.3	–
